From ChEMBL document CHEMBL3994616, “Rational design, synthesis, and evaluation of novel 2,4-Chloro- and Hydroxy-Substituted diphenyl Benzofuro[3,2-b]Pyridines: Non-intercalative catalytic topoisomerase I and II dual inhibitor” (Eur J Med Chem, 2017)
Where a name gives a salt, the structure may show the parent alone. Active and inactive are the calls of the source. The rule behind the calls is not given here.

Columns and labels:
[1] = target: DNA topoisomerase 2-alpha (Homo sapiens) (UniProt P11388); test: Inhibition of human recombinant topoisomerase-2alpha-mediated relaxation of supercoiled pBR322 DNA at 100 uM after 30 mins by ethidium bromide staining based agarose gel electrophoresis method relative to control
[2] = test system: HCT-15; test: Antiproliferative activity against human HCT15 cells after 72 hrs by CCK8 assay; format: functional, cell-based; conditions: HCT-15, 72 h
Method in brief: (§1)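 Cells seeded at 2-4 x 10⁴ per well, cultured overnight in medium with 10% FBS at 37 °C, 5% CO₂, then serum-starved 4 h. Graded compound concentrations added for 72 h, CCK-8 added for a further 4 h, absorbance read at 450 nm. IC50 from a four-parameter logistic fit. Results come from three experiments, each in triplicate.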

[3] = test system: T47D; test: Antiproliferative activity against human T47D cells after 72 hrs by CCK8 assay; format: functional, cell-based; method in brief: as §1
[4] = test system: HeLa; test: Antiproliferative activity against human HeLa cells after 72 hrs by CCK8 assay; format: functional, cell-based
[5] = target: DNA topoisomerase 2-alpha (Homo sapiens) (UniProt P11388); test: Poison activity at human recombinant topoisomerase 2 in human HCT15 cells assessed as […] at 50 uM after 2 hrs by Western blot method; format: cell-based
[6] = test system: HCT-15; test: Induction of DNA damage in human HCT15 cells assessed as comet tail formation at 30 uM after 24 hrs using SYBRGreen stain by electrophoresis based fluorescence microscopic method (reference value: 3 +/- 1.1%); format: functional
[7] = test system: HCT-15; test: Induction of DNA damage in human HCT15 cells assessed as comet tail formation at 10 uM after 24 hrs using SYBRGreen stain by electrophoresis based fluorescence microscopic method (reference value: 3 +/- 1.1%); format: functional
[8] = test system: HCT-15; test: Induction of DNA damage in human HCT15 cells assessed as increase in gammaH2AX level at 30 uM after 24 hrs by Western blot method; format: functional, cell-based
Method in brief: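 HCT15 cells exposed to 30 µM for 24 h, then lysed. 60 µg protein per sample run on 12% SDS-PAGE, and γ-H2AX detected by western blot.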

[9] = target: T1, Topoisomerase I/II (Homo sapiens) (UniProt P11387+P11388); test: Inhibition of topoisomerase-1/topoisomerase-2 in human HCT15 cell nuclear extract at 25 uM preincubated for 24 hrs followed by supercoiled pBR322 DNA addition measured after 20 mins by ethidium bromide staining based agarose gel electrophoresis method relative to control; format: protein assay
Method in brief: (§2)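 HCT15 cells treated 24 h at 25, 50 or 100 µM, then nuclear fractions prepared. Nuclear extract incubated with 100 ng pBR322 at 37 °C to read relaxation by endogenous topo I/II. Products run on 1.0% agarose at 50 V for 50 min in TAE, EtBr-stained, UV-visualized. Inhibition percent averaged over three experiments.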

[10] = target: T1, Topoisomerase I/II (Homo sapiens); test: Inhibition of topoisomerase-1/topoisomerase-2 in human HCT15 cell nuclear extract at 50 uM preincubated for 24 hrs followed by supercoiled pBR322 DNA addition measured after 20 mins by ethidium bromide staining based agarose gel electrophoresis method relative to control; format: protein assay; method in brief: as §2
[11] = target: DNA topoisomerase 2-alpha (Homo sapiens) (UniProt P11388); conditions: 250 uM
[12] = target: DNA topoisomerase 2-alpha (Homo sapiens) (UniProt P11388); test: Poison activity at human recombinant topoisomerase 2 alpha assessed as stabilization of enzyme-DNA cleavable complex by measuring formation of linear DNA at 100 to 500 uM using supercoiled pBR322 DNA after 30 mins by ethidium bromide staining based agarose gel electrophoresis method
Method in brief: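 250 ng supercoiled pBR322 preincubated with 3 units human topo II for 10 min in topo II relaxation buffer. Compound then added at 100 or 500 µM and incubated 30 min more at 37 °C. SDS stop, proteinase K 0.25 mg/mL at 45 °C for 30 min. Run on 1% agarose with EtBr at 30 V for 6 h, linear DNA band scored.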

[13] = target: DNA topoisomerase 2-alpha (Homo sapiens) (UniProt P11388); test: Inhibition of human topoisomerase-2 alpha-mediated kinetoplast DNA decatenation after 30 mins by ethidium bromide staining based agarose gel electrophoresis
Method in brief: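 75 ng kDNA in 50 mM Tris-HCl pH 8.0, 120 mM KCl, 10 mM MgCl₂, 0.5 mM DTT, 0.5 mM ATP, 30 µg/mL BSA. Compound added at 250 or 500 µM final, reaction started with 3 units topo II, 10 µL, 30 min at 37 °C. Stopped with SDS/ficoll/dye, proteinase K 0.25 mg/mL for 30 min. Run on 1.2% agarose containing EtBr.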

[14] = organism: Bos taurus; test: Induction of calf thymus DNA intercalation assessed as inhibition of ethidium bromide binding to DNA up to 40 uM after 30 mins by fluorescence assay
Method in brief: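 Calf thymus DNA ([…]) premixed with EtBr ([…]) in 10 mM Tris, pH 7.2, for 30 min at room temperature. Compound added at increasing concentrations […], with 1% DMSO final in all wells including control. Incubated 30 min more with shaking. Fluorescence excited at 471 nm, emission collected 500-700 nm.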

[15] = target: T1, Topoisomerase I/II (Homo sapiens); test: Inhibition of topoisomerase-1/topoisomerase-2 in human HCT15 cell nuclear extract at 100 uM preincubated for 24 hrs followed by supercoiled pBR322 DNA addition measured after 20 mins by ethidium bromide staining based agarose gel electrophoresis method relative to control; format: protein assay; method in brief: as §2
[16] = target: T1, Topoisomerase I/II (Homo sapiens); test: Inhibition of topoisomerase-1/topoisomerase-2 in human HCT15 cell nuclear extract preincubated for 24 hrs followed by supercoiled pBR322 DNA addition measured after 20 mins by ethidium bromide staining based agarose gel electrophoresis method; format: protein assay; method in brief: as §2
[17] = test system: HCT-15; test: Induction of apoptosis in human HCT15 cells assessed as increase in cleaved PARP level after 24 hrs by Western blot method; format: functional, cell-based
Method in brief: (§3)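 HCT15 cells grown to 80% confluency, then treated 24 h at […]. Lysis buffer: Tris/NaCl/1% Triton X-100 with protease inhibitors. 60 µg protein run on 12% SDS-PAGE and transferred to PVDF. Blocked in 5% milk/TBST, primary antibodies 1:1000 for 2-3 h, HRP anti-rabbit 1:2000 for 2 h, ECL detection.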

[18] = test system: HCT-15; test: Induction of apoptosis in human HCT15 cells assessed as increase in Bax level after 24 hrs by Western blot method; format: functional, cell-based; method in brief: as §3
[19] = test system: HCT-15; test: Induction of apoptosis in human HCT15 cells assessed as decrease in Bcl2 level after 24 hrs by Western blot method; format: functional, cell-based; method in brief: as §3
[20] = test system: HCT-15; test: Potency index, ratio of camptothecin IC50 to compound IC50 for human HCT15 cells; format: functional
[21] = test system: HCT-15; test: Potency index, ratio of etoposide IC50 to compound IC50 for human HCT15 cells; format: functional
[22] = test system: HCT-15; test: Potency index, ratio of adriamycin IC50 to compound IC50 for human HCT15 cells; format: functional
[23] = organism: Bos taurus; test: Induction of calf thymus DNA intercalation assessed as inhibition of ethidium bromide binding to DNA after 30 mins by fluorescence assay
Method in brief: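 Calf thymus DNA ([…]) premixed with EtBr ([…]) in 10 mM Tris buffer pH 7.2, 30 min at room temperature with shaking. Compound then added at increasing concentrations […], final DMSO 1% (vehicle for untreated control), further 30 min at room temperature. EtBr fluorescence read at 471 nm excitation, emission spectrum collected 500–700 nm.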

T1 sequence (P11387 whole entry, looked up): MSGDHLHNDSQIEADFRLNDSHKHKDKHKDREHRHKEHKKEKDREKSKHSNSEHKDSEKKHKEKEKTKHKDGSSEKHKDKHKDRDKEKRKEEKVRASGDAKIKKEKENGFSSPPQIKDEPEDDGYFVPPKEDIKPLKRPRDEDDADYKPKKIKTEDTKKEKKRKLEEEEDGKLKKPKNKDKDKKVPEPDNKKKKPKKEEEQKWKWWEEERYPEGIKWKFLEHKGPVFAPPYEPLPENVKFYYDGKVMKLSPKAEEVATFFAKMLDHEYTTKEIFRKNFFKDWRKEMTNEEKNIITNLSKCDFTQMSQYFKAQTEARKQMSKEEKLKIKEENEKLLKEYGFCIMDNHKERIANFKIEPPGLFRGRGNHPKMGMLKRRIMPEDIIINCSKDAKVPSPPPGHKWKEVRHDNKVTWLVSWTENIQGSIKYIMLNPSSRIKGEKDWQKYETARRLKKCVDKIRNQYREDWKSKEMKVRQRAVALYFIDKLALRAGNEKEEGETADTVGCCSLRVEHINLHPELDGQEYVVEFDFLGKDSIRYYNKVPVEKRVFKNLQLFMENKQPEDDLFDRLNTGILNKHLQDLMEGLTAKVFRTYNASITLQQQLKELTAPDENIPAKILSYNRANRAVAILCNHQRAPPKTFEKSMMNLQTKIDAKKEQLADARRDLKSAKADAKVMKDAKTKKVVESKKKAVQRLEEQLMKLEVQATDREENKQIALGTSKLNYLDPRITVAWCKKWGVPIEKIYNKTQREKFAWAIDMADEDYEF
T1 sequence (P11388 whole entry, looked up): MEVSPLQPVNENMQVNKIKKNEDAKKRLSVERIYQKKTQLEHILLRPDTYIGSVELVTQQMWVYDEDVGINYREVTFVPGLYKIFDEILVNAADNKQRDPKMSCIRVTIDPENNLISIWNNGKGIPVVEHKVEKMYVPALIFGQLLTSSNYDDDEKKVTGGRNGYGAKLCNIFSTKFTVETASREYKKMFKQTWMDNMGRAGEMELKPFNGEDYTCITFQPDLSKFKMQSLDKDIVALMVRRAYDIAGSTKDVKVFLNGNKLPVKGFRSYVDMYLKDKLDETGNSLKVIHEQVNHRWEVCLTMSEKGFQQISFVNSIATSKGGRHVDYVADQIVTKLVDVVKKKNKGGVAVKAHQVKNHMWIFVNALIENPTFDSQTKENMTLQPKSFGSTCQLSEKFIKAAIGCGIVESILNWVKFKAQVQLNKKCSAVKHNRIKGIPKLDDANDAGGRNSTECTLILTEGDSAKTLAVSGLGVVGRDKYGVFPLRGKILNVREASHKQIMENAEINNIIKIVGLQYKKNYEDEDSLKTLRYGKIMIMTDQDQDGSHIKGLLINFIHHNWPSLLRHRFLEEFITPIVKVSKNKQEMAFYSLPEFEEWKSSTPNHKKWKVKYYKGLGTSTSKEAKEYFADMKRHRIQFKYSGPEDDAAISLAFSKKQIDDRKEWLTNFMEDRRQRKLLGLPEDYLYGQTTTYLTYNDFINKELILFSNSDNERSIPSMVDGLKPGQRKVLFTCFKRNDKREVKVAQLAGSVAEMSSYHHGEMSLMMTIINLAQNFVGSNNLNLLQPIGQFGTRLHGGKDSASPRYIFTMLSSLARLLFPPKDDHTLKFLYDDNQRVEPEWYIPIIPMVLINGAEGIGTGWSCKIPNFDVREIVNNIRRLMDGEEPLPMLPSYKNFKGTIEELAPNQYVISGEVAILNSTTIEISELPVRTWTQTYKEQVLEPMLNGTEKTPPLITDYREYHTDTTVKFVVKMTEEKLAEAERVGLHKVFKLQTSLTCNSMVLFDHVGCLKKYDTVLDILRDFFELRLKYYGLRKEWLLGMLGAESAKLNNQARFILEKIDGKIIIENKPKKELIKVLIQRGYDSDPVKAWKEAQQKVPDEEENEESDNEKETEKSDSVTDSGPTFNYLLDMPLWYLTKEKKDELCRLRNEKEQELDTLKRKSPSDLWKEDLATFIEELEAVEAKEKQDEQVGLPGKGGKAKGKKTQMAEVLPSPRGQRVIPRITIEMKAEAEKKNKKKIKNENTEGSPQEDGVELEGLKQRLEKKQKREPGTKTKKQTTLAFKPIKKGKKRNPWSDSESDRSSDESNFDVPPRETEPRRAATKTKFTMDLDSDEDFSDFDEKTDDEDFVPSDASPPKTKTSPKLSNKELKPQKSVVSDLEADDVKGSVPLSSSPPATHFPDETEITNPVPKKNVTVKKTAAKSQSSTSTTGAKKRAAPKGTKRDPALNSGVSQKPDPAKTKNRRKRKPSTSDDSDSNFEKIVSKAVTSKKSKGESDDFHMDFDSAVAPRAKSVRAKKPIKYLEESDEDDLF
Sequence of DNA topoisomerase 2-alpha (Homo sapiens) (P11388 whole entry): as the sequence (P11388 whole entry, looked up) above

Oc1cccc(-c2cc(-c3ccccc3Cl)c3oc4ccccc4c3n2)c1
inhibition [1]: 60.2% | IC50 [2]: 1.4 µM | IC50 [3]: 0.1 µM | IC50 [4]: 4.3 µM

Oc1ccccc1-c1cc(-c2ccc(Cl)cc2)c2oc3ccccc3c2n1
inhibition [1]: 55.8% | IC50 [2]: > 50 µM | IC50 [3]: > 50 µM | IC50 [4]: > 50 µM

COc1cc([C@@H]2c3cc4c(cc3[C@@H](O[C@@H]3O[C@@H]5CO[C@@H](C)O[C@H]5[C@H](O)[C@H]3O)[C@H]3COC(=O)[C@H]23)OCO4)cc(OC)c1O [ETOPOSIDE]
IC50 [2]: 5.4 µM | IC50 [3]: 7 µM | IC50 [4]: 9.1 µM | Activity [5]: Active | Activity [6]: 65.5% | Activity [7]: 46.3% | Activity [8]: Active | inhibition [9]: 36.1% | inhibition [10]: 60.9% | inhibition [11]: Active

Oc1cccc(-c2cc(-c3ccc(Cl)cc3)nc3c2oc2ccccc23)c1
inhibition [1]: 87.9% | IC50 [2]: 0.2 µM | IC50 [3]: 2.1 µM | IC50 [4]: 5.7 µM

CC[C@@]1(O)C(=O)OCc2c1cc1n(c2=O)Cc2cc3ccccc3nc2-1 [CAMPTOTHECIN]
IC50 [2]: 0.6 µM | IC50 [3]: 2.1 µM | IC50 [4]: 0.09 µM | inhibition [9]: 74.6% | inhibition [10]: 80.5%

Oc1ccc(-c2cc(-c3ccc(Cl)cc3)c3oc4ccccc4c3n2)cc1
inhibition [1]: 65.6% | IC50 [2]: 21.3 µM | IC50 [3]: 11.6 µM | IC50 [4]: 11.8 µM

Oc1cccc(-c2cc(-c3ccccc3Cl)nc3c2oc2ccccc23)c1
inhibition [1]: 82.9% | IC50 [2]: 1.6 µM | IC50 [3]: 1.5 µM | IC50 [4]: 4.4 µM

Oc1cccc(-c2cc(-c3cccc(Cl)c3)c3oc4ccccc4c3n2)c1
inhibition [1]: 35% | IC50 [2]: 5.9 µM | IC50 [3]: 1.2 µM | IC50 [4]: 6.4 µM

Oc1ccc(-c2cc(-c3ccc(Cl)cc3)nc3c2oc2ccccc23)cc1
inhibition [1]: 100% | IC50 [2]: 0.2 µM | IC50 [3]: 5.9 µM | IC50 [4]: 4.3 µM | Activity [12]: inactive | inhibition [13]: Dose-dependent effect | Activity [5]: inactive | Activity [6]: 6.3% | Activity [8]: inactive | inhibition [14]: inactive | inhibition [9]: 38.2% | inhibition [10]: 45.5% | inhibition [15]: 58.4% | inhibition [16]: Dose-dependent effect | Activity [17]: Dose-dependent effect | Activity [18]: Dose-dependent effect | Activity [19]: Dose-dependent effect

Oc1ccccc1-c1cc(-c2cccc(Cl)c2)c2oc3ccccc3c2n1
inhibition [1]: 4.7% | IC50 [2]: > 50 µM | IC50 [3]: > 50 µM | IC50 [4]: > 50 µM

Oc1ccccc1-c1cc(-c2ccccc2Cl)c2oc3ccccc3c2n1
inhibition [1]: 58.2% | IC50 [2]: 0.3 µM | IC50 [3]: 3 µM | IC50 [4]: 10.9 µM

Cc1c2ccncc2c(C)c2c1[nH]c1ccccc12
inhibition [11]: Active

Oc1ccccc1-c1cc(-c2ccc(Cl)cc2)nc2c1oc1ccccc12
inhibition [1]: 86.7% | IC50 [2]: > 50 µM | IC50 [3]: > 50 µM | IC50 [4]: 9.5 µM

Oc1cccc(-c2cc(-c3ccc(Cl)cc3)c3oc4ccccc4c3n2)c1
inhibition [1]: inactive | IC50 [2]: > 50 µM | IC50 [3]: 2 µM | IC50 [4]: 11.1 µM

Oc1ccc(-c2cc(-c3cccc(Cl)c3)nc3c2oc2ccccc23)cc1
inhibition [1]: 95.4% | IC50 [2]: 0.2 µM | IC50 [3]: 1.9 µM | IC50 [4]: 0.9 µM

COc1cccc2c1C(=O)c1c(O)c3c(c(O)c1C2=O)C[C@@](O)(C(=O)CO)C[C@@H]3O[C@H]1C[C@H](N)[C@H](O)[C@H](C)O1 [DOXORUBICIN HYDROCHLORIDE]
IC50 [2]: 1 µM | IC50 [3]: 0.3 µM

Oc1ccccc1-c1cc(-c2cccc(Cl)c2)nc2c1oc1ccccc12
inhibition [1]: 84% | IC50 [2]: 0.01 µM | IC50 [3]: 0.4 µM | IC50 [4]: 5.2 µM | Ratio IC50 [20]: 60 | Ratio IC50 [21]: 540 | Ratio IC50 [22]: 100

Oc1ccccc1-c1cc(-c2ccccc2Cl)nc2c1oc1ccccc12
inhibition [1]: 85.6% | IC50 [2]: 0.4 µM | IC50 [3]: 3.9 µM | IC50 [4]: 2.8 µM

C[C@@H](CN1CC(=O)NC(=O)C1)N1CC(=O)NC(=O)C1 [DEXRAZOXANE]
Activity [6]: 5.5% | Activity [8]: inactive

Oc1cccc(-c2cc(-c3cccc(Cl)c3)nc3c2oc2ccccc23)c1
inhibition [1]: 85.4% | IC50 [2]: 0.4 µM | IC50 [3]: 1.4 µM | IC50 [4]: 4.3 µM

Oc1ccc(-c2cc(-c3cccc(Cl)c3)c3oc4ccccc4c3n2)cc1
inhibition [1]: 4.9% | IC50 [2]: 5.9 µM | IC50 [3]: > 50 µM | IC50 [4]: > 50 µM

Oc1ccc(-c2cc(-c3ccccc3Cl)c3oc4ccccc4c3n2)cc1
inhibition [1]: 52.7% | IC50 [2]: 46.2 µM | IC50 [3]: 0.8 µM | IC50 [4]: 15.9 µM

COc1cc(NS(C)(=O)=O)ccc1Nc1c2ccccc2nc2ccccc12
inhibition [23]: Dose-dependent effect

Oc1ccc(-c2cc(-c3ccccc3Cl)nc3c2oc2ccccc23)cc1
inhibition [1]: 92.8% | IC50 [2]: 0.4 µM | IC50 [3]: 6.1 µM | IC50 [4]: 3.9 µM
